High-throughput results as filed in PubChem BioAssay.
Compounds with a hit are over-represented: about 2.1% of the library has one in this group of screens.
STEP inh: blocks human striatal-enriched tyrosine phosphatase | recombinant STEP, OMFP fluorogenic substrate, fluorescence | inhibition, % at 20 µM | hit rate 0.25% among 360,000 | AID 588621;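 active = inhibition at 20 µM, scaled per plate between control wells, above about 37%, limit read from the data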
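material = STEP tyrosine phosphatase | reagent = fluorogenic phosphatase substrate OMFP at 25 µM final | doses = single compound dose of 20 µM, 1% DMSO final | schedule = 20 min reaction, room temperature, in the dark | measured by = fluorescence, 480/540 nm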
DNMT1 block: blocks human DNA methyltransferase DNMT1 | P26358 | inhibition (reported as % activation of signal), % at 10 µM | DNMT1 molecular beacon, Hinp1I cleavage, fluorescence | AID 588458 | hit rate 0.83% among 360,000; in the data active = inhibition above about 50%
Target sequence (P26358 504-1616 limits assumed): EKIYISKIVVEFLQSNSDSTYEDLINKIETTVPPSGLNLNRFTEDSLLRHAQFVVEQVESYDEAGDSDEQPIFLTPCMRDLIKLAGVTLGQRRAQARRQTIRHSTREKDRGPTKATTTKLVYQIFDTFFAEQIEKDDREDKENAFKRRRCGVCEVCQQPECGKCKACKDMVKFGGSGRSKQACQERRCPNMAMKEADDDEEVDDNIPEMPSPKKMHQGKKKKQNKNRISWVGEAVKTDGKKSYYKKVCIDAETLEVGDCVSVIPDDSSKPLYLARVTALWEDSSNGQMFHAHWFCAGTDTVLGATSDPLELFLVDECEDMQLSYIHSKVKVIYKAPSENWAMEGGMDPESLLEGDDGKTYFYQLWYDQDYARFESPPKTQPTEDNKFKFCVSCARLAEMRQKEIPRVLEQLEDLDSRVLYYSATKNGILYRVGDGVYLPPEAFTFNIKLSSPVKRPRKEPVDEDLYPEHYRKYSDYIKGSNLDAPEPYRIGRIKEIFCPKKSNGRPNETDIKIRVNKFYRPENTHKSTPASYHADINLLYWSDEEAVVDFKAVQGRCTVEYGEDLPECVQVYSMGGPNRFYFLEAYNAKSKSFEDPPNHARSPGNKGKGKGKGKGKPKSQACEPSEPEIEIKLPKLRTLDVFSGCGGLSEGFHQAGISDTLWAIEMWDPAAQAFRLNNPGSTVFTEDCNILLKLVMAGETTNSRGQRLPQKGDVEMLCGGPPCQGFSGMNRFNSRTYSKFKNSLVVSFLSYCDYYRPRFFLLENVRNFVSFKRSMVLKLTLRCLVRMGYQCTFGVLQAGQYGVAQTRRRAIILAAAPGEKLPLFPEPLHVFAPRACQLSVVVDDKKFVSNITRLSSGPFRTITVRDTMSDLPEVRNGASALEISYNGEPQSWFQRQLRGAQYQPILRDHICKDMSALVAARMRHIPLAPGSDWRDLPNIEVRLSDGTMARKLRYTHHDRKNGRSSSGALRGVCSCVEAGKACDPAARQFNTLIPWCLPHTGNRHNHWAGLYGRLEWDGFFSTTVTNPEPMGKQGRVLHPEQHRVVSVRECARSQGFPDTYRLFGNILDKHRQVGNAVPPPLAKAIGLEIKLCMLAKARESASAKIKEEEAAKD
Scp1 inh: blocks human Scp-1 phosphatase activity. Q9GZU7. Recombinant Scp1, phosphopeptide, malachite green phosphate absorbance. inhibition, % at 20 µM. hit rate 0.88% among 340,000. AID 493091;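 active = inhibition above about 50% at 20 µM, limit read from the data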
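assay system = SCP-1 phosphatase catalytic domain, residues 76-261 | buffer or medium = 50 mM Tris acetate pH 5.5, 0.005% Tween-20, 10 mM MgCl2 | incubation = enzyme reaction 45 min at room temperature, colour 5 min, stabilisation 30 min | signal = Phosphate-binding colour reagent, absorbance read at 630 nm | measure = % inhibition at 20 µM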
LMPTP inh: LMPTP (human) inhibition; P24666; recombinant LMPTP-A, OMFP fluorogenic substrate, fluorescence intensity; inhibition, % at 20 µM; hit rate 0.22% among 360,000;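 active = compounds that cut the enzyme signal by at least half of the control window in the single-dose screen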
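Test system: LMPTP-A, protein tyrosine phosphatase of low molecular weight; Input: 0.625 nM enzyme; Incubation: 50 min dark incubation at room temperature; Signal: endpoint fluorescence intensity from OMFP dephosphorylation; Read-out basis: % inhibition versus control wells.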
SUMO1-SIM PPI: alters human SUMO1 binding to SIM partners; P63165; SUMO1 binding to a labelled peptide, TR-FRET, 1 h; inhibition, % at 20 µM; hit rate 0.33% among 360,000; in the data active = inhibition above about 37%
GRK2 aptamer HTS: inhibitors of human GRK2 displacing RNA aptamer | P25098 | inhibition of aptamer binding, % at 10 µM | AID 488847 | hit rate 0.59% among 330,000 | bead flow cytometry, FAM-aptamer displacement from GRK2;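 active = inhibition of aptamer binding above 40%, roughly 3 SD of noise, on plates passing a quality check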;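 also: median bead fluorescence of bound FAM aptamer so fluorescent compounds give negative values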
DNMT1 inh conf: DNMT1 inhibition confirmation, single concentration | shares compounds with DNMT1 block | DNMT1 molecular beacon HinP1I cleavage, fluorescence | inhibition, % at 10 µM | hit rate 8% among 2,300;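 active = average inhibition of at least 30% in the single-concentration confirmation test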
Beacon interf: counter-screen for DNMT1 inhibitors: spectral interference. AID 602387. hit rate 1% among 2,300. activation (fluorescence interference), % at 10 µM. DNMT1 molecular beacon spectral interference counterscreen, fluorescence 485/520. shares compounds with DNMT1 block;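 active = activation of at least 30% at 10 µM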;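 also: DNMT1 catalytic domain with a HinP1I cleavage step and a FAM/dabcyl DNA beacon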
Large screens that a line does not name were inactive (follow-up assays come after a bar, where shown).

CC12CCC3c4ccc(O)cc4CCC3C1CCC2=O (stereo not given)	none
O=C(O)c1cccc(NC(=S)NC(NC(=O)c2ccccc2[N+](=O)[O-])C(Cl)(Cl)Cl)c1 (stereo not given)	none
Cc1cccc2c(N=NC(=O)c3ccc(NS(=O)(=O)c4cccs4)cc3)c(O)[nH]c12	DNMT1 block 87.1 | DNMT1 inh conf inactive | Beacon interf inactive
COc1ccc2c3c(cccc13)N(C)N=C2C	DNMT1 block 93 | DNMT1 inh conf inactive | Beacon interf inactive
CCCCn1c(N)c(-c2nc3ccccc3s2)c2c([N+](=O)[O-])nn(C)c(=O)c21	none
Cc1cc(N/N=C/c2ccc(O)cc2)nc(NS(=O)(=O)c2ccccc2)n1	STEP inh 41.4, DNMT1 block 82.6, GRK2 aptamer HTS 74.0 | DNMT1 inh conf inactive | Beacon interf inactive
O=C(COC(=O)CCN1C(=O)/C(=C\C=C\c2ccccc2)SC1=S)Nc1ccc(Br)cc1	DNMT1 block 67 | DNMT1 inh conf inactive | Beacon interf inactive
Cc1nc2ccc(N)cc2c(=O)n1Cc1ccc(Cl)cc1	none
O=C1c2cccc3c(O)ccc(c23)C(=O)N1Cc1ccco1	DNMT1 block 95.0 (no result: GRK2 aptamer HTS) | DNMT1 inh conf 133.2 | Beacon interf 116.2
Cc1ccc(S(=O)(=O)CC(=O)c2cc3cccc(C)c3oc2=O)cc1	none
N#Cc1c(N)n(CCc2ccc(F)cc2)c2nc3ccccc3nc12	DNMT1 block 71 | DNMT1 inh conf inactive | Beacon interf inactive
CN(Cc1ccccc1)c1ccc(C(CC(N)=O)NC(=O)Cc2ccc(Br)cc2)cc1[N+](=O)[O-] (stereo not given)	DNMT1 block 80 | DNMT1 inh conf inactive | Beacon interf inactive
Cc1ccc(-c2nc3cccnc3o2)cc1NC(=O)COc1ccc(Cl)cc1C	DNMT1 block 73.2 | DNMT1 inh conf inactive | Beacon interf inactive
O=[N+]([O-])c1ccc(/C=C/C2=NN(c3ccccc3)C(c3ccco3)C2)o1 (stereo not given)	DNMT1 block 75.1, Scp1 inh 78.9 (no result: GRK2 aptamer HTS) | DNMT1 inh conf inactive | Beacon interf inactive
Cc1cccc(NC(=O)CSCC(=O)Nc2cc(C(F)(F)F)ccc2N2CCOCC2)c1	none (no result: Scp1 inh, GRK2 aptamer HTS)
COc1ccc(C2CC(=O)c3cc(OC)c(OC)cc32)cc1OC (stereo not given)	none
O=C(O)C1CC2C3CC(C(=O)O)C(C3)C2C1 (stereo not given)	DNMT1 block 75 (no result: GRK2 aptamer HTS) | DNMT1 inh conf inactive | Beacon interf inactive
OC(COc1ccccc1)CN1CCCCC1 (stereo not given)	none (no result: GRK2 aptamer HTS)
CCCc1cc(=O)oc2c(C)c(OCC(=O)c3ccc(N4CCCC4)cc3)ccc12	DNMT1 block 57 (no result: GRK2 aptamer HTS) | DNMT1 inh conf inactive | Beacon interf inactive
NC(c1csc(Nc2cc(NCCCO)ncn2)n1)c1ccccc1Cl (stereo not given)	none (no result: Scp1 inh, GRK2 aptamer HTS)
O=C(Nc1ccc(F)cc1F)c1csc(-c2ccncc2)n1	none
Nc1c2c(nc3ccccc13)CCCC2	none
COc1cc(/C=N/NC(=O)c2nnn(-c3nonc3N)c2C)ccc1OCc1ccc(Cl)cc1	DNMT1 block 58 (no result: Scp1 inh, GRK2 aptamer HTS) | DNMT1 inh conf inactive | Beacon interf inactive
Cc1ccc(-c2nc3ncccc3o2)cc1NC(=O)Cc1ccc(Cl)cc1	DNMT1 block 76.3 | DNMT1 inh conf inactive | Beacon interf inactive
Nc1nnnn1/N=C/c1ccccc1OCc1ccc(Cl)cc1Cl	DNMT1 block 52 | DNMT1 inh conf inactive | Beacon interf inactive
O=C(Nc1ccc(F)cc1)C(c1cccc(F)c1)N1CCN(c2ccncc2)CC1 (stereo not given)	none (no result: STEP inh, DNMT1 block, Scp1 inh, GRK2 aptamer HTS)
CCC(C)SCC(=O)Nc1ccc(S(=O)(=O)N2CCOCC2)cc1OC (stereo not given)	none
COc1ccc(CCNC(=O)CCNC(=O)c2ccc(Br)cc2)cc1OC	none
CC(C)C[C@@H]1COc2cc(N3CCC[C@H]3CO)ccc2S(=O)(=O)N1	none (no result: STEP inh, DNMT1 block, Scp1 inh, GRK2 aptamer HTS)
O=C(Nc1ccc2oc(-c3cccc4ccccc34)nc2c1)c1ncn[nH]1	DNMT1 block 67 | DNMT1 inh conf inactive | Beacon interf inactive
O=C(CCN1C(=O)/C(=C/c2cccc(Br)c2)SC1=S)NNC(=O)c1cccnc1	DNMT1 block 71 | DNMT1 inh conf inactive | Beacon interf inactive
COCCn1c(-c2ccc(Cl)cc2Cl)nc2c(c(=O)c3ccccc3n2C)c1=O	none
Cc1ccc(CNC(=O)[C@H]2C[C@@H]2[C@H](NP(=O)(c2ccccc2)c2ccccc2)c2ccccc2)o1	DNMT1 block 71 | DNMT1 inh conf inactive | Beacon interf inactive
Cc1cnn(-c2cc(N/N=C/c3ccccc3F)ncn2)c1	DNMT1 block 56 | DNMT1 inh conf inactive | Beacon interf inactive
CCc1c(O)cc(=O)n(-c2ccccc2)c1-c1ccccc1	DNMT1 block 58 | DNMT1 inh conf inactive | Beacon interf inactive
CCC(C)NC(=O)COC(=O)c1ccccc1OCC(=O)Nc1ccc(Br)cc1 (stereo not given)	DNMT1 block 51 | DNMT1 inh conf inactive | Beacon interf inactive
OC[C@@H]1CN(Cc2ccncc2)C[C@H](n2cnc3c(NCc4ccncc4)ncnc32)O1	none (no result: Scp1 inh, GRK2 aptamer HTS)
CC(=O)c1cccc(S(=O)(=O)NCCC(=O)NC2CCCCCC2)c1	none
O=C(Cc1ccccc1)Nc1cccc(N2CCCC2)c1	DNMT1 block 78 | DNMT1 inh conf inactive | Beacon interf inactive
COc1ccc(-n2nnnc2C(c2ccccc2)N2CCN(C/C=C/c3ccccc3)CC2)cc1 (stereo not given)	none (no result: Scp1 inh, GRK2 aptamer HTS)
Cc1ccc(NC(=O)CSc2nsc(SCC(=O)Nc3ccc(C)cc3C)c2C#N)c(C)c1	DNMT1 block 52 | DNMT1 inh conf inactive | Beacon interf inactive
CC(C)C[C@H](NC(=O)CC[C@H]1O[C@@H](n2ccc(=O)[nH]c2=O)[C@H](O)[C@@H]1O)C(=O)O	none (no result: Scp1 inh, GRK2 aptamer HTS)
COc1ccc(CN(C)C(=O)Cn2ccc(N)nc2=O)cc1OC	DNMT1 block 89 | DNMT1 inh conf inactive | Beacon interf inactive
CCc1nc2ccc(C(=O)Nc3cccc(OCC(=O)N(C)C)c3)cn2c1N(C)Cc1cc2ccccc2s1	none (no result: Scp1 inh, GRK2 aptamer HTS)
Clc1ccc(-c2cc3nc(NCc4cccc(Cl)c4)ccn3n2)cc1	DNMT1 block 79 (no result: Scp1 inh, GRK2 aptamer HTS) | DNMT1 inh conf inactive | Beacon interf inactive
